# Sampled rows, rich in hits. Any-hit rate of the full collection: about 2.2%.
# FN deposit inh: inhibitors of fibronectin matrix deposition, primary screen, AH1F cells, Alexa488-fibronectin fluorescence, plate reader; AH1F fibroblasts, overnight; inhibition, % at 12.6 µM; actives 0.086% (n = 350,000); AID 743247, 2014;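 active means mean inhibition across replicates of 30% or more, regardless of how many single replicates reach that level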;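 further: positive control wells lacked labelled fibronectin entirely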
#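 test system = AH1F fibroblasts assembling fluorescent fibronectin matrix | quantity = 10000 AH1F cells per well | buffer or medium = DMEM plus 2% serum, read in PBS | doses = single dose, pinned | incubation = 1 h cell attachment, overnight exposure to compound and label | detection = fluorescence at 485 nm excitation, 525 nm emission | read-out basis = inhibition from reduced deposited-fibronectin fluorescence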
# PGC1a acetyl inh: inhibitors of PGC1a acetylation signal, primary screen, cell-based, U2OS, AlphaScreen, inhibitor mode; AlphaScreen anti-acetyl-lysine; with virally co-expressed GCN5 acetyltransferase; inhibition, % at 15.6 µM; actives 0.17% (n = 350,000); AID 651687, 2012;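 active means every replicate shows inhibition of at least 40%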;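 further: 0% = neutral control wells and 100% = positive control wells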
# ERAP1 HTS inh: human ERAP1 aminopeptidase inhibitors, primary screen, biochemical, single point, plate reader; recombinant ERAP1, Leu-AMC fluorescence, 60 min; inhibition, % at 10.7 µM; actives 0.15% (n = 340,000); AID 652197, 2013;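 active means mean replicate inhibition of at least 30%, or all replicates individually reaching that 30% level; inactive means mean below 30% and not every replicate reaching it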;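 further: 0% = neutral control wells and 100% = L-leucinethiol positive control wells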
# SIRT5 block: SIRT5 desuccinylase inhibitors, primary screen, biochemical, fluorescence imaging, single point, set 5 | NAD-dependent protein deacylase sirtuin-5, mitochondrial (Homo sapiens), Q9NXA8 | Purified SirT5, succinyl-peptide AMC, trypsin-coupled fluorescence | inhibition, % at 15 µM | actives 1.1% (n = 330,000) | AID 652115, 2013; in the data active means inhibition above about 15%
# Target sequence (Q9NXA8 whole entry, looked up): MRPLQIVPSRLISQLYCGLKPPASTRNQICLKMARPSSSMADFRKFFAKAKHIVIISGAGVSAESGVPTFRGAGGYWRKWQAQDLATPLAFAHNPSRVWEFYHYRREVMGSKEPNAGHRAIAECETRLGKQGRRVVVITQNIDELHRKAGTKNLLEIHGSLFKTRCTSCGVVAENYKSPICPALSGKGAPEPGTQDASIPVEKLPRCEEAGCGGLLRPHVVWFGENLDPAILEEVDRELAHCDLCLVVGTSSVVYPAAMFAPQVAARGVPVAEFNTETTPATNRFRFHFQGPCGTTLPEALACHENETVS
# FGF22 binding: binders of human FGF22 protein, primary screen, FGF22 synaptogenesis inhibitor project, biophysical, thermal shift, single point; recombinant FGF22 thermal shift, SYPRO orange fluorescence; percent of sucrose octasulfate shift, DMSO zero; activity (Tm shift, normalised), % at 9.99 µM; Fibroblast growth factor 22 (Homo sapiens), Q9HCT0; actives 1.5% (n = 340,000);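 active means mean Tm shift, scaled 0 neutral to 100 positive control, at about 1.3% or above, every replicate too, limit read from the data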
# Target sequence (Q9HCT0 whole entry, looked up): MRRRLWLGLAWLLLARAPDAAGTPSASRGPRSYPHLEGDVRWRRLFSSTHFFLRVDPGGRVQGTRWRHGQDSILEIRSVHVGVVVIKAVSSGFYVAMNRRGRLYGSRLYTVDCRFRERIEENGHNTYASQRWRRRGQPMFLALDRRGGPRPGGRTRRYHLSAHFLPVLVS
# * marks the source's active call; other numbers are inactive results; . = no result shown; ! = not active in a repeat.
SMILES,FN deposit inh,PGC1a acetyl inh,ERAP1 HTS inh,SIRT5 block,FGF22 binding
C=CCNC(=O)[C@H]1[C@@H]2C(=O)O[C@@H](c3ccccc3)[C@@H](c3ccccc3)N2[C@@H](c2ccc(O)cc2)[C@]12C(=O)N(C(=O)OCCOC)c1ccc(C#CCC(C(=O)OC)C(=O)OC)cc12,.,.,4,2,18*
CN(C)/C=C1\Oc2ccc3ccccc3c2C1=O,.,-3,-1,112*,0
CC(C)NC(=O)Nc1ccc2c(c1)C(=O)N([C@H](C)CO)C[C@H](C)[C@@H](CN(C)C(=O)Nc1ccc3c(c1)OCO3)OCCCC[C@H](C)O2,3,6,3,-2,0
C[C@H](CO)N1C[C@H](C)[C@@H](CN(C)C(=O)Nc2ccc3c(c2)OCO3)Oc2ccc(NC(=O)c3ccncc3)cc2C1=O,.,19,-4,-2,0
CCOC(=O)c1cccc(NC(=O)c2ccc3c(c2)OCO3)c1,6,.,-2,19*,0
C[C@H](O)C#Cc1ccc2c(c1)O[C@@H](CN(C)Cc1ccc(-c3ccccc3)cc1)[C@H](C)CN([C@@H](C)CO)S2(=O)=O,-26,-16,-1,17*!,-1
CO[C@@H]1CN(C)C(=O)c2cc(NC(C)=O)ccc2OC[C@H](C)N(C(=O)c2cnccn2)C[C@H]1C,1,4,.,0,0
COc1ccc(NC(=O)N(C)C[C@@H]2OCCCC[C@H](C)Oc3ccc(NS(=O)(=O)c4ccc(F)cc4)cc3C(=O)N([C@@H](C)CO)C[C@@H]2C)cc1,.,6,0,6,0
COCCN(C(=O)CCc1nnc(Cc2c[nH]c3ccccc23)o1)C(C)C,0,34,-3,4,0
C[C@H](CO)N1C[C@H](C)[C@H](CN(C)Cc2ccc(C(=O)Nc3ccccc3N)cc2)Oc2c(NS(=O)(=O)c3cn(C)cn3)cccc2C1=O,-8,-2,-2,5,0
CNc1ccccc1NC(=O)CCn1c(=S)oc2ccccc21,-3,-16,1,-1,0
CCc1nc2c(OCc3ccc(S(C)(=O)=O)cc3)cccn2c1N(C)C(=O)c1ccccc1F,-8,45*,0,-1,0
COc1ccc(N2CCN(C(c3cccs3)C(C)NC(=O)c3ccco3)CC2)cc1 (stereo not given),.,-20,.,.,.
CCCC#Cc1cnc2c(c1)C(=O)N([C@@H](C)CO)C[C@H](C)[C@@H](CN(C)C(=O)CN1CCOCC1)O2,6,-2,3,-9,0
C[N+]1(CC2COC3(CCCCC3)O2)CCCCC1 (stereo not given),-1,8,54*,-2,41
COc1ccc(C#Cc2ccc3c(c2)O[C@H](CN(C)C(=O)c2ccccn2)[C@@H](C)CN([C@@H](C)CO)S3(=O)=O)cc1,.,-3,-1,5,0
Cn1ccsc1=NC(=O)c1ccc(=O)[nH]c1,5,.,34*,2,0
O=C(C1CCC1)N1CC[C@H]2[C@H](CO)Nc3ccc(C#Cc4cccc(F)c4)cc3[C@H]21,8,0,1,20*,0
NC1=NN=C(c2ccc3c(c2)OCCO3)CS1,-2,4,0,15*,0
O=C(CSc1nnc(-c2ccccc2)n1-c1ccc(Cl)cc1)N/N=C/c1ccccc1C(=O)O,-1,45*,3,-4,0
Cc1cc(S(=O)(=O)N2CCCC(C(=O)Nc3ccc(C(=O)O)cc3)C2)ccc1Cl (stereo not given),9,-8,-24,-3,43*
CC(=O)OCC(=O)[C@@]1(O)CC[C@H]2[C@@H]3C[C@H](C)C4=CC(=O)C=C[C@]4(C)[C@H]3[C@@H](O)C[C@@]21C,-3,-16,2,0,0
C[C@@H]1CCCCO[C@@H](CN(C)S(=O)(=O)c2ccc(Cl)cc2)[C@@H](C)CN([C@H](C)CO)C(=O)c2cc(NS(=O)(=O)c3ccc(Cl)cc3)ccc2O1,5,-1,.,.,0
COCC(=O)N(C)C[C@@H]1Oc2cc(C#Cc3ccccc3)ccc2S(=O)(=O)N([C@H](C)CO)C[C@H]1C,5,1,1,6,1
CC(C)=N/N=c1\scc(C)n1Cc1ccco1,4,-18,1,-7,43*
SMILES,FN deposit inh,PGC1a acetyl inh,ERAP1 HTS inh,SIRT5 block,FGF22 binding
Cc1ccc(CNC(=O)CCNS(=O)(=O)c2ccc3c(c2)c(=O)n(C)c(=O)n3C)cc1,.,4,.,.,.
O=C(C1CCC1)N1CC(=O)N2[C@H](CO)[C@H](c3ccc(C#Cc4cccc(F)c4)cc3)[C@H]2C1,6,-6,.,5,.
O=C(O)c1cccc(-n2sc3ccccc3c2=O)c1,-18,-4,90*,-1,1
O=C(CN1C(=O)COc2ccccc21)NNC(=O)Nc1ccccc1F,10,6,-1,26*,0
CC(=O)N(C)C[C@@H]1Oc2cc(C#CC3CC3)ccc2S(=O)(=O)N([C@H](C)CO)C[C@@H]1C,-15,0,.,.,.
Cc1ccccc1-c1ccc([C@H]2[C@@H](CO)N3CCCCN(C(=O)Nc4ccccc4)C[C@@H]23)cc1,.,10,-2,1,0
COc1ccc(S(=O)(=O)Nc2ccc3c(c2)C(=O)N([C@@H](C)CO)C[C@@H](C)[C@@H](CN(C)S(=O)(=O)c2cccs2)OCCCC[C@H](C)O3)cc1,5,-16,4,23*,0
CCCN1[C@@H]2c3ccc(C4=CCCC4)c(=O)n3C[C@@H]2[C@@H](CO)[C@@H]1C(=O)NC1Cc2ccccc2C1,.,.,2,2,.
C[C@@H]1CN([C@@H](C)CO)C(=O)Cc2cc(NC(=O)CCCN(C)C)ccc2O[C@H]1CN(C)Cc1ccc(-c2ccccc2)cc1,-3,10,2,-8,0
Cc1cc(NC2CCCCC2)nc2ccccc12,-1,.,0,3,0
C[C@H]1CN([C@@H](C)CO)C(=O)c2cc(NC(=O)Nc3ccccc3)ccc2O[C@@H]1CN(C)Cc1ccc(C(=O)O)cc1,.,3,-1,-1,0
CC(C)C#Cc1ccc2c(c1)O[C@H](CN(C)Cc1ccccc1)[C@H](C)CN([C@H](C)CO)S2(=O)=O,4,-16,1,16*,0
C[C@@H]1CN([C@@H](C)CO)C(=O)Cc2cc(NC(=O)CCN3CCOCC3)ccc2O[C@H]1CN(C)C(=O)Nc1ccc(F)cc1,.,-2,-1,4,0
COc1ccc(N2CCN(C(=O)CSc3ccc(C)cc3)CC2)cc1,-13,2,1,-4,44*
CC(C)C(c1nnnn1CCc1ccccc1)N1CCOCC1 (stereo not given),.,-27,.,.,.
O=C(Nc1nc2c(Cl)cccc2s1)C1CC1,5,.,9,1,0
Cc1ccc(NC(=O)C2CCCN(S(=O)(=O)c3cnc[nH]3)C2)c(Br)c1 (stereo not given),1,9,.,.,0

# Assay outcomes deposited in PubChem by Broad Institute.
